# Experimental data collected from several papers.
# Each line is one published result; the experiments were not run side by side. pIC50: −log10 of the molar value.
# Cell line: MDA-MB-231
# Effect on: cell growth or viability
SMILES,method,time,measurement,value
N.N.[Cl][Pt][Cl],,24 h,pIC50,4.17
CCCc1cc(=O)n2nc(NCc3c(F)cc(Cl)cc3F)c(C#N)c2[nH]1,ATP luminescence,72 h,pIC50,< 4.30
O=C(O)CCCc1ccc(N(CCCl)CCCl)cc1,CCK-8,48 h,pIC50,< 4.30
COC(C(=O)N1C(=O)SCC1C1(OC)CC2CC(CCC(C)C=CC=CCCC(C)=CC(=O)O2)O1)c1ccccc1 (stereo not drawn),MTT,72 h,pIC50,4.58
Nc1cc(Cl)c(Cl)cc1N,,72 h,pIC50,3.82
O=C1[O][Pt]2([NH][C@@H]3CCCC[C@H]3[NH]2)[O]C1=O,MTT,96 h,pIC50,5.59
N[C@@H](Cc1ccc(N(CCCl)CCCl)cc1)C(=O)O,CCK-8,48 h,pIC50,< 4.30
CC(C)=CCc1c(O)cc2oc3cc(O)c(O)c(CC=C(C)C)c3c(=O)c2c1O,,48 h,pIC50,4.79
C/C1=C/C(=O)O[C@@H]2C[C@@H](CC[C@H](C)/C=C\C=C\CC1)O[C@@](O)([C@@H]1CSC(=O)N1CO)C2,MTT,72 h,pIC50,5.52
Cc1coc2c1c(=O)oc1c3ccccc3ccc21,SRB,72 h,IC50,10.3 µg/mL
C/C1=C/C(=O)O[C@@H]2C[C@@H](CC[C@H](C)/C=C\C=C\CC1)O[C@@](OC(=O)c1ccccc1)([C@@H]1CSC(=O)N1)C2,MTT,72 h,pIC50,5.30
Cn1c(CCCC(=O)O)nc2cc(N(CCCl)CCCl)ccc21,MTT,,pIC50,4.88
